Data on 31 compounds can be found in ChEMBL document CHEMBL1140086, “Targeting the ribose and phosphate binding site of p38 mitogen-activated protein (MAP) kinase: synthesis and biological testing of 2-alkylsulfanyl-, 4(5)-aryl-, 5(4)-heteroaryl-substituted imidazoles” (J Med Chem, 2008).

One assay has as its system Blood. The assay can be described thus: Inhibition of LPS-stimulated TNFalpha release in human whole blood by ELISA. The format is functional, tissue-based. A digest of the protocol: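 Fresh human whole blood diluted with FBS; compound dilutions added, 15 min preincubation (5% CO2), then LPS stimulation; basal wells received DPBS-gentamicin. […] Tests in duplicate except where otherwise stated.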
(An ELISA detects its analyte on a solid surface through an enzyme-linked reagent.)

The target of assay [1] is Mitogen-activated protein kinase 14 (Homo sapiens, UniProt Q16539). The assay is described as follows: Inhibition of p38alpha.
Mitogen-activated protein kinase 14, sequence (Q16539 whole entry): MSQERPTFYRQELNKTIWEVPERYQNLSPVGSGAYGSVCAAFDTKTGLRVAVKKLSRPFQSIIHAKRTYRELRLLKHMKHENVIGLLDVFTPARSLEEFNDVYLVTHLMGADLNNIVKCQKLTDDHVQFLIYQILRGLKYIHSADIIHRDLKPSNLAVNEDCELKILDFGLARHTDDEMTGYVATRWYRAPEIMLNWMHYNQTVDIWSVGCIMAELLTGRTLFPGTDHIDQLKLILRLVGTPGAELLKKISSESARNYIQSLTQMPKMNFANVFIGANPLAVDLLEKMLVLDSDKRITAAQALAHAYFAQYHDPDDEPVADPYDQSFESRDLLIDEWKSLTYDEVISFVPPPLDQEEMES

Molecules are shown by their SMILES.

`COC(=O)CSc1nc(-c2ccc(F)cc2)c(-c2ccnc(NC(C)C(C)C)c2)[nH]1` (stereo not given): the IC50 – broadly, the midpoint of a concentration-inhibition curve – in the assay with Blood amounted to 8940 nM; in assay [1] it was 19 nM.

In assay [1], `Cn1c(SCC(O)CO)nc(-c2ccc(F)cc2)c1-c1ccncc1` (stereo not given) returned an IC50 of 1220 nM. Consider `OCC(O)CSc1nc(-c2ccc(F)cc2)c(-c2ccnc(NC3CCOCC3)c2)[nH]1` (stereo not given), for which the values for the IC50 (in the assay with Blood; in assay [1]) were 131 nM and 3 nM, respectively.

As for `OCCCSc1nc(-c2ccc(F)cc2)c(-c2ccncc2)[nH]1`, the IC50 in the assay with Blood came to 6690 nM; in assay [1], 215 nM. For `CC(C)Nc1cc(-c2[nH]c(SC[C@@H](O)CO)nc2-c2ccc(F)cc2)ccn1`, the results for the IC50 (in the assay on Blood; in assay [1]) were 123 nM and 3 nM, respectively. Consider `COC(=O)CCCSc1nc(-c2ccc(F)cc2)c(-c2ccncc2)[nH]1`, for which the IC50 in the assay with Blood stood at 31900 nM; in assay [1] it was 487 nM. Regarding `CCNc1cc(-c2[nH]c(SCC(O)CO)nc2-c2ccc(F)cc2)ccn1` (stereo not given), the figures for the 50% inhibitory concentration (IC50) (in the assay with Blood; in assay [1]) were 777 nM and 27 nM, respectively. For the compound `CSc1nc(-c2ccc(F)cc2)c(-c2ccnc(NC3CCOCC3)c2)[nH]1`, the IC50 in the assay with Blood was 201 nM. On to `CC(C)CNc1cc(-c2[nH]c(SCC(O)CO)nc2-c2ccc(F)cc2)ccn1` (stereo not given), for which, in the assay with Blood, inhibition was half-maximal at 168 nM (IC50). As for `CC(C)C(C)Nc1cc(-c2[nH]c(SCCO)nc2-c2ccc(F)cc2)ccn1` (stereo not given), the IC50 in the assay on Blood was 37 nM; in assay [1], 11 nM. On to `CC(C)C(C)Nc1cc(-c2[nH]c(SCCCO)nc2-c2ccc(F)cc2)ccn1` (stereo not given), for which the IC50 stood at 145 nM in the assay on Blood and 12 nM in assay [1]. Consider `CC(C)C(C)Nc1cc(-c2[nH]c(SCC(O)CO)nc2-c2ccc(F)cc2)ccn1` (stereo not given), for which the results for the IC50 (in the assay with Blood; in assay [1]) were 183 nM and 15 nM, respectively.

In the assay on Blood, `OCCSc1nc(-c2ccc(F)cc2)c(-c2ccnc(N[C@H]3CC[C@H](O)CC3)c2)[nH]1` gave an IC50 of 157 nM.

For `COC(=O)CSc1nc(-c2ccc(F)cc2)c(-c2ccnc(NC(C)c3ccccc3)c2)[nH]1` (stereo not given), the concentration for half-maximal inhibition (IC50) in the assay on Blood is 45500 nM; in assay [1], 36 nM. With `CC(C)C(C)Nc1cc(-c2[nH]c(SC[C@H](O)CO)nc2-c2ccc(F)cc2)ccn1` (stereo not given in full), the IC50 was 167 nM in the assay on Blood and 18 nM in assay [1].

Regarding `COC(=O)CSc1nc(-c2ccc(F)cc2)c(-c2ccncc2)[nH]1`, the IC50 is 31900 nM in the assay with Blood and 158 nM in assay [1]. For `OCCSc1nc(-c2ccc(F)cc2)c(-c2ccnc(NC3CCOCC3)c2)[nH]1` the same measures were 80 nM and 2 nM. In the assay on Blood, `CCOP(=O)(CSc1nc(-c2ccc(F)cc2)c(-c2ccnc(NC(C)c3ccccc3)c2)[nH]1)OCC` (stereo not given) yielded an IC50 of 19400 nM. The same measure, in the same setting: the same measure for `OCC(O)CSc1nc(-c2ccc(F)cc2)c(-c2ccnc(NCc3ccccc3)c2)[nH]1` (stereo not given): 2670 nM. With `CCC(C)Nc1cc(-c2[nH]c(SCC(O)CO)nc2-c2ccc(F)cc2)ccn1` (stereo not given), the IC50 with Blood is 156 nM; in assay [1], 5 nM. As for `COC(=O)CSc1nc(-c2ccc(F)cc2)c(-c2ccnc(NC(C)C)c2)[nH]1`, the IC50 in the assay with Blood was 12800 nM; in assay [1] it was 4 nM. For `CC(Nc1cc(-c2[nH]c(SCC(O)CO)nc2-c2ccc(F)cc2)ccn1)c1ccccc1` (stereo not given), the IC50 in the assay with Blood stood at 936 nM; in assay [1], 41 nM. As for `CCOC(=O)C(Sc1nc(-c2ccc(F)cc2)c(-c2ccncc2)[nH]1)C(=O)OCC`, the IC50 was determined as 25400 nM with Blood and 2240 nM in assay [1]. The matching figures for `CC(Nc1cc(-c2[nH]c(SCC(=O)O)nc2-c2ccc(F)cc2)ccn1)c1ccccc1` (stereo not given): 65700 nM and 37 nM.

As to `CC(C)Nc1cc(-c2[nH]c(SCCO)nc2-c2ccc(F)cc2)ccn1`, the IC50 in the assay on Blood is 129 nM. For `CNc1cc(-c2[nH]c(SCC(O)CO)nc2-c2ccc(F)cc2)ccn1` (stereo not given), the IC50 was determined as 5720 nM with Blood and 102 nM in assay [1]. For `CC(C)C(C)Nc1cc(-c2[nH]c(SC[C@@H](O)CO)nc2-c2ccc(F)cc2)ccn1` (stereo not given in full) the same measures were 139 nM and 10 nM. The matching figures for `OCCSc1nc(-c2ccc(F)cc2)c(-c2ccncc2)[nH]1`: 4210 nM and 184 nM.

On to `OCC(O)CSc1nc(-c2ccc(F)cc2)c(-c2ccncc2)[nH]1` (stereo not given), for which the IC50 with Blood was found to be 3380 nM; in assay [1], 392 nM. For `CC(C)Nc1cc(-c2[nH]c(SCC(O)CO)nc2-c2ccc(F)cc2)ccn1` (stereo not given), the values for the IC50 (with Blood; in assay [1]) were 126 nM and 3 nM, respectively. The matching figures for `CC(C)Nc1cc(-c2[nH]c(SC[C@H](O)CO)nc2-c2ccc(F)cc2)ccn1`: 180 nM and 6 nM.
